Consider 22 compounds from ChEMBL document CHEMBL4033644, “Aromatase inhibitors and apoptotic inducers: Design, synthesis, anticancer activity and molecular modeling studies of novel phenothiazine derivatives carrying sulfonamide moiety as hybrid molecules” (Eur J Med Chem, 2017).

Data set [1] relates to T47D. The data set can be described thus: Antiproliferative activity against human T47D cells after 48 hrs by SRB assay. It counts as functional, cell-based. Put shortly: (§1)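 Cells grown in RPMI-1640 with 5% heat-inactivated FCS, 1 mmol L-1 L-glutamine and 50 µg/mL gentamicin at 37 °C, 5% CO2. Seeded at 1000–2000 cells/well, 24 h later exposed 48 h to 5, 12, 25 and 50 µmol L-1. Fixed with 10% TCA 1 h at 4 °C, stained with 0.4% SRB, dye dissolved in Tris-HCl, OD 564 nm. IC50 from Boltzmann sigmoidal nonlinear regression.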

A further data set addresses T1, Aromatase (Homo sapiens, UniProt P11511).
T1 sequence (P11511 whole entry): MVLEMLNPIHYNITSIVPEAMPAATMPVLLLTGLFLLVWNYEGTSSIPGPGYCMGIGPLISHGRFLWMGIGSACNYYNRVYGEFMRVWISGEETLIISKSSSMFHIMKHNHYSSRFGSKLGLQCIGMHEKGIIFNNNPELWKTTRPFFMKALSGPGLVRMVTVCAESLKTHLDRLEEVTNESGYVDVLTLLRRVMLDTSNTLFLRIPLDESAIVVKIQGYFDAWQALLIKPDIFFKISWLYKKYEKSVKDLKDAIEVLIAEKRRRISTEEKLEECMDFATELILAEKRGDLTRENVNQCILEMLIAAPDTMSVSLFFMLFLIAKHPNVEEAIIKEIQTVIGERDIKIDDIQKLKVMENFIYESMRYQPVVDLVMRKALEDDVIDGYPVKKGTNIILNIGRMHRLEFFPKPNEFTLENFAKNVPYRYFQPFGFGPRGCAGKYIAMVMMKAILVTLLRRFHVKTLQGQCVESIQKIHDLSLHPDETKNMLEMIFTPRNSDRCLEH
Kind of data set: Inhibition of aromatase activity in human T47D cells after 24 hrs. It counts as cell-based. To be noted: for inhibition (INH): human, 24 h. The method, boiled down:
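T47D cells in DMEM with 10% FBS, 10 µg/ml insulin and 1% penicillin-streptomycin. Plated at 1.2–1.8 × 10,000 cells/well. Treated 24 h with serial dilutions, then cellular aromatase activity measured and IC50 determined.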

Data set [2] relates to T47D. Kind of data set: Cell cycle arrest in human T47D cells assessed as accumulation at S phase at 8.1 uM by flow cytometry (reference value: 17.14%). It counts as functional. The method, boiled down: (§2)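 Cell cycle distribution by flow cytometry in T47D cells, treated cells versus untreated control, at 8.1 µM; percentage of cells in G1, S and G2/M phases recorded.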
For orientation: Flow cytometry measures light scatter and fluorescence of single cells or particles in a stream.

Data set [3] relates to T47D. Kind of data set: Induction of apoptosis in human T47D cells assessed as increase in caspase-9 level by ELISA relative to control. It counts as functional. The method, boiled down:
(§3)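 Caspase-8 and caspase-9 in T47D cells quantified with separate human ELISA kits, reported as ng/mL against untreated control cells.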
For orientation: In an ELISA, binding on a coated surface is turned into a signal by an enzyme label.

Data set [4] deals with T47D. Kind of data set: Induction of apoptosis in human T47D cells assessed as increase in Bax/Bcl2 ratio at IC50 by qRT-PCR analysis relative to control. It counts as functional. In general terms: Quantitative PCR measures a nucleic acid by following its amplification.
The subject of data set [5] is T47D. Kind of data set: Induction of apoptosis in human T47D cells assessed as decrease in Bcl-XL expression level at IC50 by qRT-PCR analysis relative to control. It counts as functional, cell-based.
Data set [6] deals with T47D. Kind of data set: Induction of apoptosis in human T47D cells (reference value: 2.13%). It counts as functional.
For data set [7], the system named is T47D. Kind of data set: Induction of apoptosis in human T47D cells assessed as increase in BAX expression level at IC50 by qRT-PCR analysis relative to control. It counts as functional.
Data set [8] can be described thus: Cytotoxicity against human 184A1 cells after 48 hrs by SRB assay. It counts as cell-based. The conditions noted are these: 184A1, 48 h. The method, boiled down:
as §1

In data set [9] the test system is T47D. Kind of data set: Cell cycle arrest in human T47D cells by flow cytometry. It counts as functional, cell-based. Put shortly: as §2
In data set [10] the test system is T47D. The data set can be described thus: Cell cycle arrest in human T47D cells assessed as accumulation at G2/M phase at 8.1 uM by flow cytometry (reference value: 15.81%). It counts as functional. The method, boiled down:
as §2

For data set [11], the system named is T47D. Kind of data set: Induction of apoptosis in human T47D cells assessed as increase in caspase-8 level by ELISA relative to control. It counts as functional. The method, boiled down: as §3
Data set [12] deals with T47D. Kind of data set: Cell cycle arrest in human T47D cells assessed as accumulation at G1 phase at 8.1 uM by flow cytometry (reference value: 64.92%). It counts as functional. Put shortly: as §2

Regarding `Cc1cc(NS(=O)(=O)c2ccc(N/C=C\C(=O)c3ccc4c(c3)Nc3ccccc3S4)cc2)nc(C)n1`, in the data set with T47D [1], 56.5 µM corresponded to half-maximal inhibition (IC50). In addition, the “inhibition (INH)” value against Aromatase is on record as 35.88%.

In the case of `O=C(/C=C\Nc1ccc(S(=O)(=O)Nc2ccccn2)cc1)c1ccc2c(c1)Nc1ccccc1S2`, the IC50 (commonly the point on the concentration scale where inhibition reaches its midpoint) in the data set with T47D [1] turned out to be 8.8 µM. At Aromatase, the half-maximal inhibitory concentration (IC50) is 6.7 µM and the “inhibition (INH)” value came out at 68.86%.

For the compound `O=C(/C=C\Nc1ccc(S(=O)(=O)Nc2nccs2)cc1)c1ccc2c(c1)Nc1ccccc1S2`, the IC50 in the data set on T47D [1] is 8.1 µM; at Aromatase it was 5.67 µM; in data set [8], 391 µM. Besides, the Activity in the data set on T47D [2] was 13.1%; in the data set with T47D [5], “Below limit of detection”; with T47D [6], 23.2%; in the data set on T47D [9], “Dose-dependent effect”; with T47D [10], 56.3%; in the data set with T47D [12], 7.4%. Also, the “fold change (FC)” value was found to be 8.9 with T47D [3], 55000 in the data set on T47D [7] and 34 with T47D [11]. For the same compound, the Ratio in the data set with T47D [4] was found to be 1e+08. Moreover, the “inhibition (INH)” value against Aromatase stood at 68.32%.

In turn, `Cc1nnc(NS(=O)(=O)c2ccc(N/C=C\C(=O)c3ccc4c(c3)Nc3ccccc3S4)cc2)s1` gave an IC50 in the data set on T47D [1] of 71.4 µM.

In the case of `CC(=O)NS(=O)(=O)c1ccc(N/C=C\C(=O)c2ccc3c(c2)Nc2ccccc2S3)cc1`, the IC50 in the data set on T47D [1] is 71.8 µM. The “inhibition (INH)” value against Aromatase was found to be 40.52%.

In the data set with T47D [1], `N=C(N)NS(=O)(=O)c1ccc(N/C=C\C(=O)c2ccc3c(c2)Nc2ccccc2S3)cc1` gave an IC50 of 23.7 µM. For the same compound, on Aromatase, the half-maximal inhibitory concentration (IC50) worked out at 9.67 µM and the “inhibition (INH)” value was determined as 72.22%.

Compound `CN(C)/C=C\C(=O)c1ccc2c(c1)Nc1ccccc1S2` showed an IC50 in the data set with T47D [1] of 136 µM.

For `COc1cnc(NS(=O)(=O)c2ccc(N/C=C\C(=O)c3ccc4c(c3)Nc3ccccc3S4)cc2)nc1`, in the data set with T47D [1], the IC50 was 83.2 µM.

For `Cc1cc(NS(=O)(=O)c2ccc(N/C=C\C(=O)c3ccc4c(c3)Nc3ccccc3S4)cc2)on1`, half-maximal inhibition with T47D [1] (IC50) was put at 78.4 µM.

`COc1ncnc(NS(=O)(=O)c2ccc(N/C=C\C(=O)c3ccc4c(c3)Nc3ccccc3S4)cc2)c1OC`: half-maximal inhibition in the data set on T47D [1] (IC50) required 82.2 µM. This IC50 and that of the compound before are within 1.5-fold of each other.

`NS(=O)(=O)c1ccc(N/C=C\C(=O)c2ccc3c(c2)Nc2ccccc2S3)cc1` yielded an IC50 in the data set with T47D [1] of 67.6 µM. Further, on Aromatase, the “inhibition (INH)” value was 28.9%.

For the compound `Cc1ccnc(NS(=O)(=O)c2ccc(N/C=C\C(=O)c3ccc4c(c3)Nc3ccccc3S4)cc2)n1`, in the data set on T47D [1], the IC50 is 73.6 µM.

`COc1cccc2c1C(=O)c1c(O)c3c(c(O)c1C2=O)C[C@@](O)(C(=O)CO)C[C@@H]3O[C@H]1C[C@H](N)[C@H](O)[C@H](C)O1` [DOXORUBICIN]: it took 9.8 µM to reach half-maximal inhibition with T47D [1] (IC50).

Consider `O=C(/C=C\Nc1ccc(S(=O)(=O)Nc2ccc3cn[nH]c3c2)cc1)c1ccc2c(c1)Nc1ccccc1S2`, for which half-maximal inhibition in the data set on T47D [1] (IC50) was put at 91.1 µM. This IC50 is about 9.3-fold higher than that of the compound before.

On to `O=C(/C=C\Nc1ccc(S(=O)(=O)Nc2cnc3ccccc3n2)cc1)c1ccc2c(c1)Nc1ccccc1S2`, for which the IC50 with T47D [1] turned out to be 21.4 µM; against Aromatase it was 8.9 µM. In addition, the “inhibition (INH)” value against Aromatase is reported as 65.1%.

For `Cc1noc(NS(=O)(=O)c2ccc(N/C=C\C(=O)c3ccc4c(c3)Nc3ccccc3S4)cc2)c1C`, the concentration for half-maximal inhibition (IC50) in the data set with T47D [1] was 79.5 µM.

`Nc1ccc(S(=O)(=O)c2ccc(N/C=C\C(=O)c3ccc4c(c3)Nc3ccccc3S4)cc2)cc1` yielded an IC50 with T47D [1] of 54.9 µM. The “inhibition (INH)” value at Aromatase was determined as 31.92%.

In the case of `O=C(/C=C\Nc1ccc(S(=O)(=O)c2ccc(N/C=C\C(=O)c3ccc4c(c3)Nc3ccccc3S4)cc2)cc1)c1ccc2c(c1)Nc1ccccc1S2`, it took 46.4 µM to reach half-maximal inhibition with T47D [1] (IC50).

In turn, `O=C(/C=C\Nc1ccc(S(=O)(=O)Nc2ncccn2)cc1)c1ccc2c(c1)Nc1ccccc1S2` displayed an IC50 in the data set with T47D [1] of 61.3 µM. Moreover, the “inhibition (INH)” value at Aromatase is 30.82%.

Consider `Cc1cc(C)nc(NS(=O)(=O)c2ccc(N/C=C\C(=O)c3ccc4c(c3)Nc3ccccc3S4)cc2)n1`, for which, in the data set on T47D [1], it took 50.7 µM to reach half-maximal inhibition (IC50). Moreover, at Aromatase, the “inhibition (INH)” value is recorded as 43.62%.

The compound `O=C(/C=C\Nc1ccc(S(=O)(=O)Nc2ccnn2-c2ccccc2)cc1)c1ccc2c(c1)Nc1ccccc1S2` returned an IC50 in the data set on T47D [1] of 68.1 µM. That is a double-digit micromolar value.

On to `COc1cc(NS(=O)(=O)c2ccc(N/C=C\C(=O)c3ccc4c(c3)Nc3ccccc3S4)cc2)nc(OC)n1`, for which half-maximal inhibition with T47D [1] (IC50) was put at 58.1 µM. Besides, the “inhibition (INH)” value at Aromatase was found to be 44.94%.
